The Kd is the free concentration of one partner at which half of the binding sites on the other are occupied at equilibrium, for simple one-to-one binding.

B1: NELF-E aptamer (parent)
chain: CCCAACGACUGCCGAGCGAGAUUACGCUUGAGCGCCCCACUGAGGAUGCCCACGGGCGAUUGGGGCACGG

The data set covers variants of B1. The experiment in a line: HiTS-RAP. To be noted: with NELF-E (Drosophila). An outline of the steps: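 Kd came from weighted Hill fits to the first binding curve, with intensities normalised to sequencing intensity and averaged per sequence, keeping only fits whose variance was below 1,000,000. That curve was imaged on an Illumina GAIIx flowcell, where sequenced aptamer DNA templates with a T7 promoter and ter site had been transcribed in situ by T7 RNA polymerase and halted by GST-Tus (30 minutes, 37°C). Before each image, clusters equilibrated for 30 minutes at room temperature with NELF-E-mOrange at 0.064 to 1000 nM in HEPES binding buffer.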
In the case of CCCAACGACUGCCGAGGGAGACUACGCUUGAGCGCCCCACUGAGGAUGCCCACGGGCGAUUGGGGCACGG, the Kd stood at 5.02 nM.
For CCCAACGACUGCCGAGGGAGAGUACGCUUGAGCGCCCCACUGAGGAUGCCCACGGGCGAUUGGGGCACGG, the Kd worked out at 4.82 nM.
Next, CCCAACGACUGCCGAGUGAGAGUACGCUUGAGCGCCCCACUGAGGAUGCCCACGGGCGAUUGGGGCACGG: 4.67 nM; CCCAACGACUGCCGAGUGAGAUUACGCUGGAGCGCCCCACUGAGGAUGCCCACGGGCGAUUGGGGCACGG: 5.35 nM; CCCAACGACUGCCGAGGGGGAUUACGCUUGAGCGCCCCACUGAGGAUGCCCACGGGCGAUUGGGGCACGG: 5.02 nM.
Next, CCCAACGACUGCCGAGGGUGAUUACGCUUGAGCGCCCCACUGAGGAUGCCCACGGGCGAUUGGGGCACGG: 7.26 nM; CCCAACGACUGCCGAGUGAGAUGACGCUUGAGCGCCCCACUGAGGAUGCCCACGGGCGAUUGGGGCACGG: 4.95 nM.
As for CCCAACGACUGCCGAGGGAGAUGACGCUUGAGCGCCCCACUGAGGAUGCCCACGGGCGAUUGGGGCACGG, the Kd stood at 5.45 nM.
Turning to CCCAACGACUGCCGAGGGAGAUUACGCUUGAGCGCUCCACUGAGGAUGCCCACGGGCGAUUGGGGCACGG, the Kd was determined as 9.05 nM.
Turning to CCCAACGACUGCCGAGAGAGAUUACGCUUGAGCGCCCCACUGAGGAUGCCCACGGGCGAUUGGGGCACGG, the Kd was determined as 4.3 nM.
On to CCCAACGACUGCCGAGUGAGAUUACGCUUGAGCGCCCCACUGAGGAUGCCCACGGGCGAUUGGGGCACGG, for which the Kd came out at 4.56 nM.
Next, CCCAACGACUGCCGAGGGAGAUUACGCUUGAGCGCCCCACUGAGGAUGCCCACGGGCGAUUGGGGCACGG: 5.02 nM; CCCAACGACUGCCGAGGGAGGUUACGCUUGAGCGCCCCACUGAGGAUGCCCACGGGCGAUUGGGGCACGG: 6.68 nM.
Next, CCCAACGACUGCCGAUCGAGAUUACGCUUGAGCGCCCCACUGAGGAUGCCCACGGGCGAUCGGGGCACGG: 77.5 nM; CCCAACGACUGCCGAUCGAGAUUACGCUUGAGCGCCCCACUGAGGAUGCCCACGGGCGAUAGGGGCACGG: 33.3 nM.
Regarding CCCAACGACUGCCGAGGGAGAUUACGCUUGAGCGCCCCACUGAGGAUGCCCACGGGCGAUUGGGGCGCGG, the Kd was 5.71 nM.
Regarding CCCAACGACUGCCGAUCGAGAUUACGCUUGAGCGCCCCACUGAGGAUGCCCACGGGCGAUUGGGUCACGG, the Kd was found to be 7.8 nM.
Next, CCCAACGACUGCCGAUCGAGAUUACGCUGGAGCGCCCCACUGAGGAUGCCCACGGGCGAUUGGGGCACGG: 6.38 nM.
Next, CCCAACGACUGCCGAUCGAGAUUACGCUCGAGCGCCCCACUGAGGAUGCCCACGGGCGAUUGGGGCACGG: 6.55 nM; CCCAACGACUGCCGAGGGAGAUUACGCUUGAGCGCCCCACUGAGGAUGCCCACGGGCGAUUAGGGCACGG: 28.8 nM.
Next, CCCAACGACUGCCGAGUGAGAUUGCGCUUGAGCGCCCCACUGAGGAUGCCCACGGGCGAUUGGGGCACGG: 5.54 nM.
Turning to CCCAACGACUGCCGAGCAAGAUUGCGCUUGAGCGCCCCACUGAGGAUGCCCACGGGCGAUUGGGGCACGG, the Kd amounted to 5.85 nM.
Next, CCCAACGACUGCCGAGGGAGAUUACGCUUGAGCGCCCCACGGAGGAUGCCCACGGGCGAUUGGGGCACGG: 4.85 nM; CCCAACGACUGCCGAGGGAGAUUACGCUUGAGCACCCCACUGAGGAUGCCCACGGGCGAUUGGGGCACGG: 8.48 nM.
Next, CCCAACGACUGCCGAGGGAGAUUACGCUUGAGCGCCCCACUGAGGAUGCCCACGGGCGAUUGGGUCACGG: 7.17 nM; CCCAACGACUGCCGAGGGAGAUUACGCUUGAGCGCCCCACUGAGGAGGCCCACGGGCGAUUGGGGCACGG: 4.63 nM.
Next, CCCAACGACUGCCGAGGGAGAUUACGCUUGAGCGCCCCACUGAGGAUGCCCACGGGCGAUUGGAGCACGG: 6.78 nM; CCCAACGACUGCCGAGGGAGAUUACACUUGAGCGCCCCACUGAGGAUGCCCACGGGCGAUUGGGGCACGG: 5.44 nM; CCCAACGACUGCCGAGUGGGAUUACGCUUGAGCGCCCCACUGAGGAUGCCCACGGGCGAUUGGGGCACGG: 7.29 nM.
In the case of CCCAACGACUGCCGAGGGAUAUUACGCUUGAGCGCCCCACUGAGGAUGCCCACGGGCGAUUGGGGCACGG, the Kd was determined as 6.58 nM.
Next, CCCAACGACUGCCGAGGGAAAUUACGCUUGAGCGCCCCACUGAGGAUGCCCACGGGCGAUUGGGGCACGG: 5.92 nM; CCCAACGACUGCCGAGGUAGAUUACGCUUGAGCGCCCCACUGAGGAUGCCCACGGGCGAUUGGGGCACGG: 6.33 nM; CCCAACGACUGCCGAGGAAGAUUACGCUUGAGCGCCCCACUGAGGAUGCCCACGGGCGAUUGGGGCACGG: 6.63 nM.
Next, CCCAACGACUGCCGAGGCAGAUUACGCUUGAGCGCCCCACUGAGGAUGCCCACGGGCGAUUGGGGCACGG: 6.41 nM; CCCAACGACUGCCGAGAGAGAUGACGCUUGAGCGCCCCACUGAGGAUGCCCACGGGCGAUUGGGGCACGG: 5.06 nM; CCCAACGACUGCCGAGCAAGAUUACGCUGGAGCGCCCCACUGAGGAUGCCCACGGGCGAUUGGGGCACGG: 5.68 nM.
Next, CCCAACGACUGCCGAUCGAGAUUACGCUUGAGCGCCCCACUGAGGAUGCCCACGGGCGAUUGGAGCACGG: 7.51 nM.
Consider CCCAACGACUGCCGAGGGAGAUUGCGCUUGAGCGCCCCACUGAGGAUGCCCACGGGCGAUUGGGGCACGG, for which the Kd is 5.52 nM.
For CCCAACGACUGCCGAGUGAGAUUACGCUUGAGCACCCCACUGAGGAUGCCCACGGGCGAUUGGGGCACGG, the Kd was 5.49 nM.
Next, CCCAACGACUGCCGAGCAAGAUUACGCUUGAGCGCCCCACGGAGGAUGCCCACGGGCGAUUGGGGCACGG: 4.87 nM; CCCAACGACUGCCGAGGGAGAUUACGCUUGAGCGCCCCACUGAGGAUGCCCACGUGCGAUUGGGGCACGG: 7.51 nM.
Next, CCCAACGACUGCCGAGGGAGAUUACGCUUGAGCGCCCCACUGAGGAUGCCCACGAGCGAUUGGGGCACGG: 7.03 nM.
CCCAACGACUGCCGAGGGAGAUUACGCUUGAGCGCCCCACUGAGGAUGCCCACGGGCGAUUGUGGCACGG: the Kd was 10.3 nM.
In the case of CCCAACGACUGCCGAGCACGAUUACGCUUGAGCGCCCCACUGAGGAUGCCCACGGGCGAUUGGGGCACGG, the Kd stood at 6.3 nM.
For CCCAACGACUGCCGAGCAGGAUUACGCUUGAGCGCCCCACUGAGGAUGCCCACGGGCGAUUGGGGCACGG, the Kd turned out to be 5.36 nM.
On to CCCAACGACUGCCGAGGGAGAUUACGCUUAAGCGCCCCACUGAGGAUGCCCACGGGCGAUUGGGGCACGG, for which the dissociation constant Kd was 3.42 nM.
Next, CCCAACGACUGCCGAUCGAGAUUACGCUUGAGCGCCCCACCGAGGAUGCCCACGGGCGAUUGGGGCACGG: 76.2 nM.
Next, CCCAACGACUGCCGAUCGAGAUUACGCUUGAGCGCCCCACGGAGGAUGCCCACGGGCGAUUGGGGCACGG: 6.39 nM.
Next, CCCAACGACUGCCGAGGGAGAUUACGCUUGAGCGCCCCGCUGAGGAUGCCCACGGGCGAUUGGGGCACGG: 8.44 nM; CCCAACGACUGCCGAGCAAGAGUACGCUUGAGCGCCCCACUGAGGAUGCCCACGGGCGAUUGGGGCACGG: 6 nM; CCCAACGACUGCCGAGGGAGAUUACGCUUGAGCGCCCCACUGGGGAUGCCCACGGGCGAUUGGGGCACGG: 9.66 nM.
Consider CCCAACGACUGCCGAGCAAGAUUACACUUGAGCGCCCCACUGAGGAUGCCCACGGGCGAUUGGGGCACGG, for which the Kd was found to be 6.84 nM.
Next, CCCAACGACUGCCGAGGGAGAUUACGCGUGAGCGCCCCACUGAGGAUGCCCACGGGCGAUUGGGGCACGG: 6.4 nM.
Next, CCCAACGACUGCCGAGGGAGAUUACGCCUGAGCGCCCCACUGAGGAUGCCCACGGGCGAUUGGGGCACGG: 8.7 nM; CCCAACGACUGCCGAGGGAGAUUAUGCUUGAGCGCCCCACUGAGGAUGCCCACGGGCGAUUGGGGCACGG: 5.39 nM.
On to CCCAACGACUGCCGAGGGAGAUUAGGCUUGAGCGCCCCACUGAGGAUGCCCACGGGCGAUUGGGGCACGG, for which the Kd came out at 4.76 nM.
Next, CCCAACGACUGCCGAGGGAGAUUACGCUUGAGUGCCCCACUGAGGAUGCCCACGGGCGAUUGGGGCACGG: 5.64 nM.
Next, CCCAACGACUGCCGAGUGAGAUUACGCUUGAGCGCCCCACGGAGGAUGCCCACGGGCGAUUGGGGCACGG: 5.63 nM.
Next, CCCAACGACUGCCGAGCAAGAUUACGCUUGAGCGCCCCACUGAGGAUGCCCACGGGCGAUUGGGGCACGG: 4.61 nM.
On to CCCAACGACUGCCGAGCUAGAUUACGCUUGAGCGCCCCACUGAGGAUGCCCACGGGCGAUUGGGGCACGG, for which the Kd was 5.57 nM.
As to CCCAACGACUGCCGAGCCAGAUUACGCUUGAGCGCCCCACUGAGGAUGCCCACGGGCGAUUGGGGCACGG, the Kd amounted to 6.13 nM.
Next, CCCAACGACUGCCGAUCGAGAUUACGCGUGAGCGCCCCACUGAGGAUGCCCACGGGCGAUUGGGGCACGG: 6.45 nM; CCCAACGACUGCCGAGUGAGAUUACGCUUGAGCGCCCCACUGAGGAUGCCCACAGGCGAUUGGGGCACGG: 11.6 nM; CCCAACGACUGCCGAGCAAUAUUACGCUUGAGCGCCCCACUGAGGAUGCCCACGGGCGAUUGGGGCACGG: 8.6 nM.
As to CCCAACGACUGCCGAGGGAGAUUACGCUUGAGCGCCCCAGUGAGGAUGCCCACGGGCGAUUGGGGCACGG, the Kd worked out at 5.54 nM.
Next, CCCAACGACUGCCGAGGGAGAUUACGCUUGAGCGCCCUACUGAGGAUGCCCACGGGCGAUUGGGGCACGG: 7.29 nM; CCCAACGACUGCCGAGCAAGAUGACGCUUGAGCGCCCCACUGAGGAUGCCCACGGGCGAUUGGGGCACGG: 4.95 nM.
Consider CCCAACGACUGCCGAGGGAGAUUACGCUGGAGCGCCCCACUGAGGAUGCCCACGGGCGAUUGGGGCACGG, for which the dissociation constant Kd turned out to be 4.86 nM.
Next, CCCAACGACUGCCGAGGGAGAUUACGCUCGAGCGCCCCACUGAGGAUGCCCACGGGCGAUUGGGGCACGG: 4.96 nM; CCCAACGACUGCCGAUCGAGAGUACGCUUGAGCGCCCCACUGAGGAUGCCCACGGGCGAUUGGGGCACGG: 6.64 nM.
Next, CCCAACGACUGCCGAUCGAGAUGACGCUUGAGCGCCCCACUGAGGAUGCCCACGGGCGAUUGGGGCACGG: 5.85 nM; CCCAACGACUGCCGAGGGAGAUUACGCUUGGGCGCCCCACUGAGGAUGCCCACGGGCGAUUGGGGCACGG: 5.92 nM.
Next, CCCAACGACUGCCGAGUGAGAUUACGCUUGAGCGCCCCACUGAGGAUGCCCACGGGCGAUUGGAGCACGG: 11.1 nM.
Regarding CCCAACGACUGCCGAGUGAGAUUACGCUUGGGCGCCCCACUGAGGAUGCCCACGGGCGAUUGGGGCACGG, the Kd is 5.15 nM.
Next, CCCAACGACUGCCGAGGGAGAUUACGCUUGAGCGCCCCACUGAGGAUGCCCACGGGUGAUUGGGGCACGG: 5.45 nM; CCCAACGACUGCCGAGGGAGAUUACGCUUGAGCGCCCCACUGAGGAUGCUCACGGGCGAUUGGGGCACGG: 15.9 nM; CCCAACGACUGCCGAGUGAGAUUACGCUUGAGCGCCCCACUGGGGAUGCCCACGGGCGAUUGGGGCACGG: 20.5 nM.
